Compound activity: PubChem BioAssay, several laboratories
MT stabilizer: microtubule stabilizers in HeLa cells; HeLa tubulin immunostaining HCS, 24 h; share of cells brighter than vehicle mean+2SD; % tubulin-high responders, % at 10 µM; 0.83% of 200,000 active;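 active = plate Z-score above 3 for both tubulin-high and condensed-nucleus cell shares, with cell loss under 80%, at 10 µM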;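 also: anti alpha tubulin signal scored within the nucleus-defined area of each cell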
L major viab: inhibitors of Leishmania major promastigote growth | 9% of 200,000 active | inhibition, % at 10 µM | Leishmania major promastigotes, resazurin fluorescence viability; in the data active = inhibition above about 50%;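 also: promastigotes grown with compound for 44 hours at 28 °C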
HSV augment: HSV replication enhancement. HSV replication augmentation in cells, fold increase. maximum fold increase. 0.005% of 220,000 active. AID 1956; in the data active = maximum fold increase above about 1.5; inconclusive = no clear call, values can overlap the other calls; tested in PC3 cells
Dynein transport: blocks dynein driven cargo transport along microtubules. 3617.4 mouse cells, GR-EGFP nuclear translocation imaging; test concentration mostly 20 µM; stimulated with dexamethasone, 1 µM; hits give low values. z-score, hits read low. 0.47% of 220,000 active. AID 1381;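 active = plate z-score of nuclear minus cytoplasmic receptor signal below a set negative limit, without overly bright fluorescence or cell loss, cut at about -3.5 in these data, passing the limit was not always enough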;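 also: z-score of nuclear minus cytoplasmic ring GR-EGFP intensity difference per well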
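medium = tetracycline-free induction medium containing charcoal-stripped FBS | probe or stimulus = dexamethasone, 1.0 µM final | timing = 48 h induction, then 1 h compound, then 30 min agonist, 37 °C | detection = automated 10x imaging of fixed Hoechst-stained cells | read-out basis = nuclear versus cytoplasmic GR-EGFP signal, averaged per well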
b-catenin transl: modulators of beta-catenin nuclear translocation. HeLa beta-catenin nuclear translocation, immunofluorescence imaging. nuclear translocation activity, % at 5 µM. 0.3% of 190,000 active. AID 1665;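 active = nuclear translocation activity above 50% at 5 µM, with a well cell count of 50 or more; inconclusive = wells under 50 cells across six images, flagged as toxic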;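 also: per-cell ratio of nuclear to cytoplasmic median beta-catenin stain intensity; plate controls were DMSO negative control for no effect and GSK-3 inhibitor IX positive control for full effect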
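System: Human HeLa cells, endogenous beta-catenin | Compound dosing: 5 µM primary, 0.02–20 µM confirmation | Timing: 24 h compound exposure at 37°C, 5% CO2 | Measured by: Fluorescence imaging of beta-catenin antibody stain plus DAPI | Read-out basis: % activation of per-cell nuclear versus cytoplasmic median beta-catenin signal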
* marks the source's active call; other numbers are inactive results; i = inactive; ? = inconclusive; / = no result shown. The list is not random: actives were taken first. Their share in the collection is about 8.9%.

SMILES	MT stabilizer	L major viab	HSV augment	Dynein transport	b-catenin transl
CC1(C)CC(N=Cc2c(O)n(Cc3ccc4c(c3)OCO4)c(=O)c3ccccc23)CC(C)(C)N1	7	101*	i	-0.6	12
COc1cc(/C=N/NC(=O)CN2CCCCC2)ccc1OCc1ccc(Br)cc1	3	94*	i	0.4	1
Cc1cc(C)n(-c2nc(C)nc(NCc3ccccc3)n2)n1	1	59*	i	-0.87	-1
CCOc1cc(C(=O)OC(C)C(=O)Nc2ncc(Cl)cc2Cl)ccc1OCC(=O)N1CCOCC1 (stereo unspecified)	3	73*	i	1.8	/
COc1cc(OC)c(NC(=O)Cn2cccc2)cc1Cl	6	-1	i	-0.28	-1
CC1(c2cc([N+](=O)[O-])cc([N+](=O)[O-])c2)CC(C)(C)N(C(=O)c2ccccc2)c2ccccc21 (stereo unspecified)	3	98*	i	-0.23	-6
CNC(=S)N(Cc1cccs1)Cc1cc2cc(OC)c(OC)cc2[nH]c1=O	1	62*	i	1	0
OCCN1CCN(C(c2cccs2)c2ccc3cccnc3c2O)CC1 (stereo unspecified)	7	53*	i	0.88	0
CCC(=O)N(Cc1cc2ccc(C)cc2n2nnnc12)C1CCCCC1	4	1	i	0.67	0
CN(Cc1ccccc1)CC(O)COc1ccc(CNCCCOc2cccnc2)cc1 (stereo unspecified)	2	91*	i	1.9	2
Cc1ccc(N(CCC#N)C(=O)CSc2ccc3c(c2)OCCO3)cc1	3	6	i	-0.84	-3
Cc1ccc(CNc2ccc(N3C(=O)CCCC3=O)cc2[N+](=O)[O-])cc1	3	-4	i	-0.053	0
CCOC(=O)C1=C(C)Nc2sc(C(=O)c3ccc(OC)cc3)c(N)c2C1c1ccc(C(=O)OC)cc1 (stereo unspecified)	3	71*	i	0.34	1
O=S(=O)(NC1c2cccc3cccc(c23)C1Sc1ncccn1)c1ccc(Cl)cc1 (stereo unspecified)	2	83*	i	-0.2	-1
COc1ccc(CNCC(=O)Nc2ccccc2-n2cccc2)cc1	33*	-5	i	0.11	43
O=C(N/N=C/c1cccc(Oc2ccccc2)c1)c1ccccc1Br	27*	95*	i	-0.79	4
COc1ccc(/C=N/NC(=O)CNC(=O)c2ccc(S(=O)(=O)N3CCOCC3)cc2)c(OC)c1	4	10	i	-0.32	0
CCc1nnc(NS(=O)(=O)c2ccc(NC(=S)NC(=O)c3ccc(OC)c(OC)c3)cc2)s1	1	-9	i	0.23	-2
COCCN1CCc2c(C)nc3c(-c4ccc(OC)c(OC)c4)cnn3c21	2	11	i	-0.12	/
O=[N+]([O-])c1cc([N+](=O)[O-])c2c(=Nc3ccccc3)n(-c3ccccc3)n(O)c2c1	4	100*	i	-2.2	1
CCOc1ccc(C(=O)OC2CCN(C)CC2)cc1	4	100*	i	0.14	-3
O=C(Nc1ncccn1)c1ccc([N+](=O)[O-])cc1	2	-2	i	-0.07	-1
O=c1cc(NCC2CCCO2)[nH]c(=O)n1-c1ccc(Cl)cc1 (stereo unspecified)	3	1	i	0.33	0
COC(=O)c1ccc(OC(=O)CCN2c3ccccc3Sc3ccccc32)cc1	4	-6	i	1.1	5
Cc1ccc2nc(NCc3ccccc3)c(C=NCc3ccccc3)c(=O)n2c1	1	-10	i	0.73	-1
SMILES	MT stabilizer	L major viab	HSV augment	Dynein transport	b-catenin transl
CCN1CCc2c(sc(NC(=O)c3ccc(S(=O)(=O)N4CCOCC4)cc3)c2C(=O)OC)C1	1	76*	/	3.1	0
O=C1CCCC2=C1C(c1ccccc1)C1C(=O)c3ccccc3C1=N2 (stereo unspecified)	3	62*	i	0.31	-3
Cc1ccc(NC(=O)Cn2cnc3sc(C(=O)NCCN(C)C)c(C)c3c2=O)cc1Cl	2	76*	i	0.31	-5
Cc1ccc(CC(=O)NCc2ccc(F)cc2)cc1	25*	-5	i	-0.16	13
COc1cc(CC(=O)NCc2ccc3c(c2)OCO3)cc(OC)c1OC	1	7	i	-0.34	/
COc1ccc(OC)c(C2=NOC(C(=O)NCc3ccco3)C2)c1 (stereo unspecified)	21*	0	i	-0.75	/
O=C(Nc1nnc(-c2ccccc2SCc2ccccc2F)s1)Nc1ccccc1F	2	-3	i	1.4	-3
COc1ccc(CNCc2cn(-c3cccc(F)c3)nc2-c2ccc(C)o2)cc1	3	96*	i	1.6	2
COc1ccc(OC)c(N(CC(=O)N2CCC(C)CC2)S(=O)(=O)c2ccc(OC)c(OC)c2)c1	3	2	i	-0.28	1
CCOC(=O)c1ccc(NC(=S)N2CCCC(C)C2)cc1 (stereo unspecified)	2	-2	i	0.11	-2
CC(C)Oc1ccc(S(=O)(=O)N(C(C)C)C(C)C)cn1	4	-6	i	-0.6	3
CC(C)CN=C(NS(=O)(=O)c1ccccc1)C(Cl)(Cl)Cl	6	90*	i	-2.7	52*
COc1ccc(NC(=O)CCN2CCN(S(=O)(=O)c3cc(Cl)ccc3Cl)CC2)cc1	2	96*	i	-1.5	-4
CCN1C(=O)/C(=C2/C(=O)N3c4c(cc(OC(C)=O)cc42)C(C)=CC3(C)C)SC1=S	1	78*	i	0.47	0
CC(C)(C)c1ccc(CSc2nnc(-c3ccccn3)n2Cc2ccco2)cc1	1	35	/	-1.3	-1
Cc1cc(C)c(S(=O)(=O)N2CCN(C(=O)c3cccs3)CC2)c(C)c1	2	62*	i	1	2
Cc1noc(NS(=O)(=O)c2ccc(N/C=C\C(=O)c3ccc(F)cc3)cc2)c1C	2	-8	i	-0.71	1
CN(C)c1cccc(NC(=O)c2ccco2)c1	3	2	i	-0.45	0
Cc1sc(NC(=O)C2CCCCC2C(=O)O)c(C(N)=O)c1-c1ccccc1 (stereo unspecified)	4	-7	i	0.97	/
CCSc1nnc(NC(=O)CSc2nnc(CNC(=O)c3ccccc3F)o2)s1	2	85*	i	1.8	-6
COc1cc(SC#N)ccc1N=Cc1c(C)[nH]n(-c2cccc3ccccc23)c1=O	2	18	i	-0.33	-2
CCOc1ccc(NS(=O)(=O)c2ccc3[nH]c(=O)c(=O)[nH]c3c2)cc1	6	-4	i	0.11	-1
O=C(N/N=C1\CCCc2ccccc21)c1ccccc1Cl	7	88*	i	0.85	-1
S=C(Nc1cccc(Cl)c1)NC1CC2CCCC(C1)N2C1CCCC1 (stereo unspecified)	2	73*	i	-0.52	-1
COC(=O)N/N=C/c1cc(Cl)cc(Cl)c1OCc1ccccc1F	5	-3	i	-0.29	-3
CCOC(=O)Nc1ccc2c(c1)N(C(=O)CCN1CCN(C)CC1)c1ccccc1S2	4	6	i	0.047	-1
CC12CCC(c3c(C(=O)Nc4nccs4)nn(-c4ccccc4)c31)C2(C)C (stereo unspecified)	5	100*	i	-0.98	-6
Cc1ccc(NC(NC(=O)c2cccs2)C(Cl)(Cl)Cl)cc1C (stereo unspecified)	2	25	i	-1.3	0
O=C(CSc1nc2c(c(=O)[nH]1)CCC2)Nc1cccc(Cl)c1	5	-8	i	-0.31	-4
